Results: ChEMBL document CHEMBL1153229, “The first synthetic agonists of FFA2: Discovery and SAR of phenylacetamides as allosteric modulators” (Bioorg Med Chem Lett, 2010)
Active and inactive are the calls of the source. No cut-off for these calls is given here.

Tests used:
[1] = molecular target: Growth hormone secretagogue receptor type 1 (Homo sapiens) (UniProt Q92847); assay: Agonist activity at GHSR up to 30 uM; assay type: functional
[2] = molecular target: T1, Free fatty acid receptor 2 (Homo sapiens, UniProt O15552); assay: Agonist activity at human FFA2 receptor expressed in CHO cells assessed as inhibition of forskolin-induced cAMP production; assay type: functional, cell-based
T1 sequence (O15552 whole entry): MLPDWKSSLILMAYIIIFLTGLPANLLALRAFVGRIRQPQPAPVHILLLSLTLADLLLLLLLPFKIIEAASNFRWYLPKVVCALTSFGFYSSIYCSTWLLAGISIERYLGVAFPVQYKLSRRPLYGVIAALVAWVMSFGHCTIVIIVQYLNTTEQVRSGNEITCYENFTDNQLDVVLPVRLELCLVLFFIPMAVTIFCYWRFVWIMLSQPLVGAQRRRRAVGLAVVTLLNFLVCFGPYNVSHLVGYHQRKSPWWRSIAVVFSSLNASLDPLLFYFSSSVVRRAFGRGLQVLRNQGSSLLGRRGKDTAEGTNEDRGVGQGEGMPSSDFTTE
Outline: (§1)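 Suspended cells, 10,000 per well, in Hank's balanced salt solution with 25 mM HEPES and 0.01% (w/v) BSA. Stimulated with forskolin (5 μM final) plus serially diluted test ligands, room temperature for 30 min. Antibody and lysis reagents then added, followed by overnight dark incubation with detection solution. Luminescence read (RLU). Efficacy expressed relative to acetate. Means of four experiments.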

[3] = molecular target: Free fatty acid receptor 1 (Homo sapiens) (UniProt O14842); assay: Agonist activity at FFA1 receptor up to 30 uM; assay type: functional
Chain of Free fatty acid receptor 1 (Homo sapiens) (O14842 whole entry): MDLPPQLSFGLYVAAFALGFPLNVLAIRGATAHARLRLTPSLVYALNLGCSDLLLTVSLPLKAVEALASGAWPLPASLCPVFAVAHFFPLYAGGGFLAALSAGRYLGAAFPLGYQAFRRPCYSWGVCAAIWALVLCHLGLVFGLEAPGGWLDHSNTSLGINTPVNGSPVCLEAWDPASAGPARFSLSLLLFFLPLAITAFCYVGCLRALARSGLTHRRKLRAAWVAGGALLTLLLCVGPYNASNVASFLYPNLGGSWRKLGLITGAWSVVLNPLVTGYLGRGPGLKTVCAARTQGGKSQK

[4] = molecular target: T2, Free fatty acid receptor 2 (Homo sapiens) (UniProt O15552); assay: Agonist activity at human FFA2 receptor expressed in CHO cells assessed as inhibition of forskolin-induced cAMP production relative to acetate; assay type: functional, cell-based; outline: as §1
T2 sequence (whole entry): T1 sequence (O15552 whole entry)

[5] = system: Mus musculus; assay: Reduction in plasma free fatty acid level in overnight fasted wild type C57BL/6 mouse at 20 mg/kg, ip after 15 mins; assay type: functional, organism-based; parameters: dose 20 mg/kg
Outline: (§2)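 Male-unspecified C57BL6 mice, wild type or FFA2 knockout, fasted overnight. Given compound or vehicle (10% dimethyl acetamide, 10% ethanol, 30% propylene glycol, 50% saline) ip at 10 ml/kg. Tail blood sampled before and 15 minutes after injection. Plasma FFA measured by enzymatic kit. Ten animals per group; t test.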

[6] = system: Mus musculus; assay: Reduction in plasma free fatty acid level in overnight fasted FFA2 knockout C57BL/6 mouse at 3 mg/kg, ip after 15 mins; assay type: functional, organism-based; parameters: dose 3 mg/kg; outline: as §2
[7] = Cmax in mouse at 5 mg/kg, po; assay type: ADME, organism-based; parameters: dose 5 mg/kg, route oral; conditions: in vivo
[8] = molecular target: T3, Free fatty acid receptor 2 (Mus musculus) (UniProt Q8VCK6); assay: Agonist activity at mouse FFA2 receptor expressed in CHO cells assessed as inhibition of forskolin-induced cAMP production; assay type: functional, cell-based; outline: as §1
T3 sequence (whole entry): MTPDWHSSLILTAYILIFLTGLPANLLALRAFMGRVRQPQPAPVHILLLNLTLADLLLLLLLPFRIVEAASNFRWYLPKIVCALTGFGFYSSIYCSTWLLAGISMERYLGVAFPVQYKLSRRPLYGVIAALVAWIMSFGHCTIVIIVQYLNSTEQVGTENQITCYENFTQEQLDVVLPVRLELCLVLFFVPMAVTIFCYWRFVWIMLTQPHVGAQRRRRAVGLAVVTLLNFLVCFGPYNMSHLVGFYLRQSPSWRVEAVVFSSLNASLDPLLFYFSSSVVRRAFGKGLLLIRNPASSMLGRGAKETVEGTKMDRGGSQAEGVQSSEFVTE

Chain of Growth hormone secretagogue receptor type 1 (Homo sapiens) (Q92847 whole entry): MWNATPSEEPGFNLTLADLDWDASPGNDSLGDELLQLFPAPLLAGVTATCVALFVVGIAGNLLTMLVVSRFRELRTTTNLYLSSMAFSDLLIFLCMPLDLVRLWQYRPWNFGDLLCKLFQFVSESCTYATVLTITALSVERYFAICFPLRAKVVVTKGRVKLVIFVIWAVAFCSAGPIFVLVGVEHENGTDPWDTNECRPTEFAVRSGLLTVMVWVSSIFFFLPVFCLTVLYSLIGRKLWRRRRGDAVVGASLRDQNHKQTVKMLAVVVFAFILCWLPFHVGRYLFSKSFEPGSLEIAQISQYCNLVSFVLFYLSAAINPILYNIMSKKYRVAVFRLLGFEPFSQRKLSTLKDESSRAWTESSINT

- Activity [1]: inactive
- IC50 [2]: 500 nM
- Activity [3]: inactive
- Efficacy [4]: 103%
- Cmax [7]: 83 ng/mL
- Activity [8]: 0.7 µM
SMILES: CC(C)[C@H](C(=O)Nc1ncc(F)s1)c1ccc(Cl)cc1
- Activity [5]: Active
- Activity [6]: inactive
